Calls of active or inactive are those of the source. No cut-off for these calls is given here.
What was measured:
[1] = Cytotoxicity against mouse RAW264 cells assessed as cell survival at 5 uM relative to control; format: toxicity; details: read-out: Survival
[2] = Inhibition of RANKL-stimulated osteoclastogenesis in mouse RAW264 cells assessed as reduction in TRAP activity after 4 days in presence of RANKL; format: functional, cell-based
Outline: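 Murine RAW264 cells differentiated with RANKL (50 ng/mL) for 4 days, with or without compound at a range of concentrations. TRAP activity was read as absorbance at 405 nm, and the IC50 was taken from inhibition of RANKL-induced TRAP up-regulation. Cytotoxicity toward RAW264 cells was also checked.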

RAW264 [3] = experiment: Inhibition of RANKL-stimulated osteoclastogenesis in mouse RAW264 cells assessed reduction in TRAP-positive multinucleated cells at 10 uM after 4 days in presence of RANKL by TRAP-staining based microscopic analysis; format: functional, cell-based
Outline: (§1)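 RAW264 cells were treated with RANKL (50 ng/mL) plus compound at 10 or 20 μM, or without compound, for 4 days. They were then stained with TRAP-staining solution, which stains positive cells red. TRAP-positive multinuclear cells (≥3 nuclei) were counted by microscopy.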

RAW264 [4] = experiment: Inhibition of RANKL-stimulated osteoclastogenesis in mouse RAW264 cells assessed reduction in TRAP-positive multinucleated cells at 20 uM after 4 days in presence of RANKL by TRAP-staining based microscopic analysis; format: functional, cell-based; outline: as §1

Structure (SMILES): CC(C)CN1CC2=C(CC[C@@H]3[C@@]4(C)CCC[C@](C)(C(=O)O)[C@@H]4CC[C@@]23C)C1=O
- viability at 5 µM [1]: 100%
- IC50 [2]: > 50 µM

Structure (SMILES): CC(C)CN1CC2=C(C1=O)[C@]1(C)CC[C@@H]3[C@](C)(CCC[C@]3(C)C(=O)O)[C@H]1CC2
- viability at 5 µM [1]: 100%
- IC50 [2]: > 50 µM

Structure (SMILES): C[C@]12CC(=O)[C@@H](O)[C@](C)(CO)[C@@H]1CC[C@@]1(C)c3cocc3CC[C@H]21 [SPONGIADIOL]
- viability at 5 µM [1]: 97%
- IC50 [2]: > 50 µM

Structure (SMILES): CO[C@H]1O[C@@H](OC)C2=C1CC[C@@H]1[C@@]3(C)CCC[C@](C)(C(=O)O)[C@@H]3CC[C@@]21C
- viability at 5 µM [1]: 98%
- IC50 [2]: > 50 µM

Structure (SMILES): C[C@]12C[C@@H](O)C(=O)[C@](C)(CO)[C@@H]1CC[C@@]1(C)c3cocc3CC[C@H]21 [ISOSPONGIADIOL]
- viability at 5 µM [1]: 96%
- IC50 [2]: > 50 µM

Structure (SMILES): CC(C)CCN1CC2=C(C1=O)[C@]1(C)CC[C@@H]3[C@](C)(CCC[C@]3(C)C(=O)O)[C@H]1CC2
- viability at 5 µM [1]: 100%
- IC50 [2]: > 50 µM

Structure (SMILES): C[C@]12CCC[C@](C)(C(=O)O)[C@@H]1CC[C@@]1(C)c3cocc3CC[C@H]21
- viability at 5 µM [1]: 100%
- IC50 [2]: > 50 µM

Structure (SMILES): C[C@]12CCC[C@](C)(C(=O)O)[C@@H]1CC[C@@]1(C)C3=C(CC[C@H]21)C(=O)N(CCc1ccccc1)C3
- inhibition (RAW264 [3]): Active
- viability at 5 µM [1]: 100%
- IC50 [2]: 13 µM

Structure (SMILES): C[C@]12CCC[C@](C)(C(=O)O)[C@@H]1CC[C@@]1(C)C3=C(CC[C@H]21)CNC3=O
- viability at 5 µM [1]: 100%
- IC50 [2]: > 50 µM

Structure (SMILES): C[C@]12CCC[C@](C)(C(=O)O)[C@@H]1CC[C@@]1(C)C3=C(CC[C@H]21)CN(CCc1ccccc1)C3=O
- viability at 5 µM [1]: 97%
- IC50 [2]: > 50 µM

Structure (SMILES): CC(C)CCN1CC2=C(CC[C@@H]3[C@@]4(C)CCC[C@](C)(C(=O)O)[C@@H]4CC[C@@]23C)C1=O
- inhibition (RAW264 [4]): Active
- viability at 5 µM [1]: 87%
- IC50 [2]: 18 µM
